Experimental findings from ChEMBL document CHEMBL1139422, “Design, synthesis and biological evaluation of novel compounds with conjugated structure as anti-tumor agents” (Bioorg Med Chem, 2008) are described below.

Activity calls are given as the source filed them. The calls are words filed in the database; no cut-off is given here.

Data set [1] has as its system A549. The experiment in a line: Antiproliferative activity against human A549 cells after 48 hrs by MTT assay. It counts as functional, cell-based. Conditions: A549, 48 h. In a few lines:
(§1)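 Cells seeded at 4000/well; compounds (10 mg/mL DMSO stock, diluted in medium) added 24 h after seeding, in duplicate. Incubation 48 h at 37 °C, 5% CO2. MTT (20 µL of 5 mg/mL in PBS) then added for 4 h at 37 °C, and the signal read at 570 nm.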
For orientation: Tetrazolium assays rely on reduction of a dye to a coloured formazan, in cell work by metabolically active cells.

In data set [2] the test system is HepG2. The data set can be described thus: Antiproliferative activity against human HepG2 cells after 48 hrs by MTT assay. To be noted: HepG2, 48 h. It counts as functional, cell-based. In a few lines: as §1
For data set [3], the target named is Histone deacetylase. The data set can be described thus: Inhibition of human recombinant HDAC by fluorimetric assay. It counts as protein assay.
Data set [4] has as its system U-937. The data set can be described thus: Increase in granulocytic differentiation in human U937 cells assessed as CD11c expression at 0.5 uM after 28 hrs by FACS analysis. Type of data set: functional, cell-based. In a few lines: (§2)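 U937 cells were grown in RPMI with 10% FCS, 10 mM Hepes and 2 mM glutamine at 200,000 cells/mL. Compounds in DMSO were given for 30 h (5 µM) or 28 h (0.5 µM). Cells were stained for surface antigen for 30 min at 4 °C in the dark, washed, and resuspended in PBS with propidium iodide. PI-positive cells were excluded from the FACS analysis. Values are means of independent quadruplicates.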
Background: A flow cytometer gives signals particle by particle.

Data set [5] has as its target Histone deacetylase 1 (Homo sapiens, UniProt Q13547). The experiment in a line: Inhibition of human recombinant HDAC1 using Fluor de Lys as substrate by fluorimetric assay. In a few lines:
(§3)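 Purified recombinant HDAC1 or HDAC4 was incubated with acetylated-lysine Fluor de Lys substrate, with or without inhibitor. Developer was then added to give the fluorophore, and fluorescence was read. IC50 values are means of at least three experiments. SI is IC50(HDAC1)/IC50(HDAC4).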

For data set [6], the species on record is Homo sapiens. The data set can be described thus: Selectivity index, ratio of IC50 for human recombinant HDAC1 to IC50 for human recombinant HDAC4. Put shortly: as §3
Data set [7] concerns U-937. The data set can be described thus: Induction of apoptosis in human U937 cells assessed as caspase 3 activation at 0.5 uM after 28 hrs by FACS analysis. Type of data set: functional, cell-based. In a few lines:
(§4)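 U937 cells were grown in supplemented RPMI at 200,000 cells/mL. Compounds in DMSO were given at 5 µM for 24 h or 30 h, or at 0.5 µM for 28 h. Apoptosis was analysed by FACS. Values are means of independent duplicates.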

Data set [8] concerns PC-3. The experiment in a line: Antiproliferative activity against human PC3 cells after 48 hrs by MTT assay. Conditions: PC-3, 48 h. It counts as functional, cell-based. In a few lines:
as §1

Data set [9] concerns the target Histone deacetylase 4 (Homo sapiens, UniProt P56524). The experiment in a line: Inhibition of human recombinant HDAC4 using Fluor de Lys as substrate by fluorimetric assay. Put shortly:
as §3

Data set [10] has as its system U-937. The experiment in a line: Induction of p21waf1/CIP1 expression in human U937 cells after 24 hrs by Western blot analysis. It counts as functional, cell-based. Put shortly: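 U937 cells were treated for 24 h. Total protein extracts (50 µg) were run on a 15% polyacrylamide gel and blotted for p21 (1:500), with tubulin as the loading control.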
In general terms: In western blotting, separated proteins are transferred to a membrane and probed.

A short description of data set [11]: Inhibition of HDAC.
The subject of data set [12] is U-937. The data set can be described thus: Induction of apoptosis in human U937 cells assessed as caspase 3 activation at 5 uM after 30 hrs by FACS analysis. Type of data set: functional, cell-based. Put shortly:
as §4

For data set [13], the system named is U-937. The experiment in a line: Induction of monocytic differentiation in human U937 cells assessed as CD14 expression at 5 uM after 30 hrs by FACS analysis. It counts as functional, cell-based. Put shortly:
as §2

Data set [14] relates to HCT-116. The experiment in a line: Antiproliferative activity against human HCT116 cells after 48 hrs by MTT assay. Type of data set: functional, cell-based. Conditions: HCT-116, 48 h. Put shortly:
as §1

The test system of data set [15] is U-937. The experiment in a line: Increase in granulocytic differentiation in human U937 cells assessed as CD11c expression at 5 uM after 30 hrs by FACS analysis. It counts as functional, cell-based. Put shortly:
as §2

Data set [16] relates to Zea mays. The data set can be described thus: Selectivity for maize histone deacetylase 1A over maize histone deacetylase 1B.
The target in data set [17] is T1, Protein deacetylase HDAC6 (Homo sapiens) (UniProt Q9UBN7).
T1 sequence (whole entry): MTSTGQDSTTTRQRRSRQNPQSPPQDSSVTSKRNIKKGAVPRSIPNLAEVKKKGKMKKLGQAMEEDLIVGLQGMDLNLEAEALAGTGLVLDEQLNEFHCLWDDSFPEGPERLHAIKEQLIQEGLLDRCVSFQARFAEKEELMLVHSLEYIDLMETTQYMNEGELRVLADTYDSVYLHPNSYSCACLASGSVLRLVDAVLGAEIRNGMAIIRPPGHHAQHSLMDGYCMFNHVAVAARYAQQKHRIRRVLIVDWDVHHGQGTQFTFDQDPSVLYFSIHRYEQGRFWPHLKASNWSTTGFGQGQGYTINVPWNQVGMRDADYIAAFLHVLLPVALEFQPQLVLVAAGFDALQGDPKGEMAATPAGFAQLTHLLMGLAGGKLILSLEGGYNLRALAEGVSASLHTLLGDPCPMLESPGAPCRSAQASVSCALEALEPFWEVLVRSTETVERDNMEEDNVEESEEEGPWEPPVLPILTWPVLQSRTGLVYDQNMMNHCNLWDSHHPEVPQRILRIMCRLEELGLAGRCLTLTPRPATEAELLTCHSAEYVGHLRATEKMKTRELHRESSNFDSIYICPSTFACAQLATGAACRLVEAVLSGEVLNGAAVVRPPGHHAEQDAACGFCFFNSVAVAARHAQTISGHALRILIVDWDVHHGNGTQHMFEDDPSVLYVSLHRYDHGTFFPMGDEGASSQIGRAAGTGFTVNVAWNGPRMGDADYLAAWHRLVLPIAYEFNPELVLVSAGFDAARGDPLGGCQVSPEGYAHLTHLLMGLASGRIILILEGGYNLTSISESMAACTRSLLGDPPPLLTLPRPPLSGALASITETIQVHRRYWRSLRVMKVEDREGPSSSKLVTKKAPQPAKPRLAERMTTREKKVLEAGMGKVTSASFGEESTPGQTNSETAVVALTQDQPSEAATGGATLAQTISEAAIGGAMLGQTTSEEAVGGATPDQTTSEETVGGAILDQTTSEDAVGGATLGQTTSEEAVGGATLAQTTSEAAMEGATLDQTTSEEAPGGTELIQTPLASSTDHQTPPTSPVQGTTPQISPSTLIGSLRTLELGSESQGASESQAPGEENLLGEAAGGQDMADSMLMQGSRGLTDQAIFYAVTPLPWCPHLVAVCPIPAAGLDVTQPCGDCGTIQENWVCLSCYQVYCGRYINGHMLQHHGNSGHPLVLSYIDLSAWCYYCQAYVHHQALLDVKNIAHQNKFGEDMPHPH
The experiment in a line: Inhibition of HDAC6 in human U937 cells assessed as induction of alpha-tubulin acetylation after 24 hrs by Western blot analysis. It counts as cell-based. Conditions: U-937. Put shortly: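 U937 cells were treated for 24 h. Total protein extract (50 µg) was run on a 10% polyacrylamide gel and blotted for acetylated α-tubulin (1:500), with total ERK as the loading control.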

For data set [18], the system named is U-937. The data set can be described thus: Induction of apoptosis in human U937 cells assessed as caspase 3 activation at 5 uM after 24 hrs by FACS analysis. It counts as functional, cell-based. In a few lines:
as §4

Data set [19] has as its system U-937. The experiment in a line: Cell cycle arrest in human U937 cells assessed as accumulation at G1 phase at 5 uM after 24 hrs by flow cytometry. It counts as functional, cell-based. In a few lines:
(§5)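 U937 cells were grown in RPMI with 10% FCS, penicillin/streptomycin, amphotericin-B, 10 mM Hepes and 2 mM glutamine, and held at 200,000 cells/mL. Cells were treated 24 h with compounds in DMSO. 2.5×10^5 cells were resuspended in hypotonic buffer (0.1% Triton X-100, 0.1% sodium citrate, 50 µg/mL PI, RNase A) for 30 min in the dark, then analysed by flow cytometry. Values are means of independent duplicates.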

Data set [20] deals with Plasma. The experiment in a line: Stability in rat plasma at 25 ug/ml. Type of data set: ADME, cell-free. In a few lines: (§6)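 Compounds were dissolved in blank rat plasma (1 mg/mL stock) and serially diluted with plasma. Samples were incubated at 37 °C and sampled at several times. Proteins were precipitated with two volumes of acetonitrile and spun at 16,000 rpm for 5 min, and the supernatant was analysed by HPLC.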

The subject of data set [21] is U-937. The experiment in a line: Cell cycle arrest in human U937 cells assessed as accumulation at S phase at 5 uM after 24 hrs by flow cytometry. Type of data set: functional, cell-based. In a few lines: as §5
For data set [22], the system named is Plasma. The data set can be described thus: Stability in rat plasma at 100 ug/ml. It counts as ADME, cell-free. In a few lines: as §6

Histone deacetylase 1, sequence (Q13547 whole entry): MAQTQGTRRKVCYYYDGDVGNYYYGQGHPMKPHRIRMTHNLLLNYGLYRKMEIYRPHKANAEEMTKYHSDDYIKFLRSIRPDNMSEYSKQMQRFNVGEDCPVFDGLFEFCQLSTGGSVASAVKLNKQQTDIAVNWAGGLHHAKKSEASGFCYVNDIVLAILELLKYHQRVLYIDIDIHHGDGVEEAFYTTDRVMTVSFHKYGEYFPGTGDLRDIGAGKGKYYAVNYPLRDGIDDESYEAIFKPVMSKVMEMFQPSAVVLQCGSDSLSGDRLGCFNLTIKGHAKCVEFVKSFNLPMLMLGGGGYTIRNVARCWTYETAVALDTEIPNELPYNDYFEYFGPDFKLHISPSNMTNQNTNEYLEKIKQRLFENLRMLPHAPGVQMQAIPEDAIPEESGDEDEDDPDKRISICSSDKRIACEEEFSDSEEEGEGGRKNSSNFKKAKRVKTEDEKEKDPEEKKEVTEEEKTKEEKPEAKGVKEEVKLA
Histone deacetylase 4, sequence (P56524 whole entry): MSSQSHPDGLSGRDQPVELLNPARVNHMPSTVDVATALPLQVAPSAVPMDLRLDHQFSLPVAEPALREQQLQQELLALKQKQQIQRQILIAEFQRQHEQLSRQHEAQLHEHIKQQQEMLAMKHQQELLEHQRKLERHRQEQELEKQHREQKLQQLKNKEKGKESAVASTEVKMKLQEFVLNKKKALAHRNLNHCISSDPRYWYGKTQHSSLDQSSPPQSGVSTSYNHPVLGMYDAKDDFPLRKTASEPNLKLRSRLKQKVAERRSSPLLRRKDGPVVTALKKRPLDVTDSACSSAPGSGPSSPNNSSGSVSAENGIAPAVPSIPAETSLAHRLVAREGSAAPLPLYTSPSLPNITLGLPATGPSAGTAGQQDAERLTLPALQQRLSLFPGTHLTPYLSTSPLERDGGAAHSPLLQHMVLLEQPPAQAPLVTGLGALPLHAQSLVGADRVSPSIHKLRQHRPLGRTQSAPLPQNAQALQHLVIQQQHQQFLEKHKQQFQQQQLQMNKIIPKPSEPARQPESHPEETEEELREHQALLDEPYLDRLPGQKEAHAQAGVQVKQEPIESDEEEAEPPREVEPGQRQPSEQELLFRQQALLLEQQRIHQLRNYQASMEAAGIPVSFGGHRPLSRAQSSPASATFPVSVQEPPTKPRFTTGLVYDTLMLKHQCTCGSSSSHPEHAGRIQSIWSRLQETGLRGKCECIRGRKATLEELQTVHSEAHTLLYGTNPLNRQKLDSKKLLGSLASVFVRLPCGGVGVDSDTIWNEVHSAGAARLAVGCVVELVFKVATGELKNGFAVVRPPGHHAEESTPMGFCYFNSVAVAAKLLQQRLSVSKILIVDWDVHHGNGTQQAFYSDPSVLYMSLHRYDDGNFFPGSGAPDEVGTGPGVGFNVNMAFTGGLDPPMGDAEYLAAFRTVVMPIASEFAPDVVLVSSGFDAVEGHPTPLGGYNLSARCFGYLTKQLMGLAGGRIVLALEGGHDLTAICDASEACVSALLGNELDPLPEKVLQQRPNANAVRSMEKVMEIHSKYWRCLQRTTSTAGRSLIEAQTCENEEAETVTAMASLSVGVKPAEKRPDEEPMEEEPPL

In the case of `COc1cc(/C=C/c2ccc(C(=O)NO)o2)ccc1OCc1ccccc1`, the IC50 in [1] is 50.3 µM; in data set [2], 30.9 µM; in [3] it was 1.89 µM; in data set [5] it was 13.4 µM; in data set [8], 1.2 µM; in [9], 10.2 µM. The result in [4] and in [7] was Active. The Ratio IC50 in data set [6] was found to be 1.3.

Turning to `CN(C)c1ccc(/C=C/c2ccc(C(=O)NO)o2)cc1`, the IC50 in data set [1] is 46.3 µM; in data set [2], 31.7 µM; in data set [5], 49.1 µM; in data set [8], 3.2 µM; in [9] it was 50.6 µM. Moreover, the outcome in data set [4] and in data set [10] was Active. Also, the Ratio IC50 in data set [6] came to 0.97.

With `O=C(/C=C/C=C/C=C/c1ccccc1)NO`, the IC50 in data set [11] was found to be 1.8 µM.

For `O=C(NO)c1ccc(/C=C/c2ccccc2O)o1`, the half-maximal inhibitory concentration (IC50) in data set [1] is 79.2 µM; in [2], 54 µM; in data set [5] it was 47.1 µM; in data set [14], 5.1 µM; in data set [8], 91.3 µM; in [9], 74.2 µM. Besides, the result in data set [12] and in data set [15] was Active. Moreover, the outcome in [13] was inactive. In addition, the Ratio IC50 in [6] was 0.63.

Turning to `O=C(CCCCCCC(=O)Nc1ccccc1C(=O)NO)Nc1ccccc1`, the IC50 in [2] turned out to be 63.5 µM; in [3], 0.042 µM; in data set [5] it was 0.59 µM; in [14] it was 2.69 µM; in data set [8], 8.17 µM; in data set [9], 0.55 µM. The Ratio IC50 in [6] is 1.01.

As to `Cn1cc(/C=C/C(=O)c2cccc(F)c2)cc1/C=C/C(=O)NO`, in [16], the Selectivity ratio amounted to 176.

`O=C(/C=C/c1ccc(/C=C/C(=O)c2ccc3ccccc3c2)o1)NO`: the IC50 in data set [1] amounted to 29.4 µM; in [2], 9.93 µM; in data set [3], 0.63 µM; in data set [5], 3.77 µM; in data set [14], 2.22 µM; in data set [8], 15.1 µM. In data set [9], the IC50 was found to be 4.38 µM. Besides, the result in data set [17], in [10], in data set [18] and in data set [19] was Active. For the same compound, the Ratio IC50 in data set [6] turned out to be 0.9.

Regarding `O=C(/C=C/c1ccc(/C=C/C(=O)c2ccccc2)o1)NO`, the IC50 in [1] came to 20.2 µM; in data set [2], 12.1 µM; in data set [5] it was 11.5 µM; in data set [14], 2.89 µM; in data set [8] it was 13.3 µM; in data set [9], 22.8 µM. Besides, the Stability entry in [20] and in data set [22] was “Stable” in each case. For the same compound, the outcome in [21], in [17] and in data set [10] was Active. Also, in data set [6], the Ratio IC50 was found to be 0.5.

Consider `O=C(NO)c1ccc(/C=C/c2ccccc2)o1`, for which the IC50 in data set [1] came to 32.5 µM; in data set [2] it was 12.8 µM; in data set [5] it was 49.1 µM; in data set [14], 2.49 µM; in [8] it was 40.4 µM; in [9], 47.2 µM. The result in [12] and in data set [15] was Active. Moreover, the Stability result in [20] and in data set [22] was “Stable” each time. Moreover, in [13], the outcome was inactive. Besides, the Ratio IC50 in data set [6] amounted to 1.04.

The IC50 is the concentration that gives 50% inhibition.
